We go through 22 molecules from PubChem BioAssay AID602218 (Southern Research Specialized Biocontainment Screening …, 2012).

Results filed as inconclusive are left out. The source made the active and inactive calls.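 Rule for the calls: active = inhibition of at least 30% at any tested concentration; inactive = the rest, inconclusive results apart.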

In the first assay the target is M18 aspartyl aminopeptidase (Plasmodium falciparum 3D7). The assay is described as follows: inhibition of malaria M18 aspartyl aminopeptidase – biochemical, QFRET fluorogenic substrate, set 2, counter-screen for PfM17LAP inhibitor project, dose response (AID 602218). To be noted: recombinant PfM18AAP, H-Glu-NHMec fluorogenic cleavage. In outline: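 Technique – released NHMec fluorescence, excitation 370 nm, emission 460 nm · System – purified recombinant Plasmodium falciparum M18 aspartyl aminopeptidase (rPFM18AAP) · Evaluation – percent inhibition versus controls, IC50 by four-parameter logistic fit · Replication – triplicate · Times – 90 min reaction, room temperature · Medium – Tris-HCl buffer pH 7.5 with 2 mM CoCl2, 2% DMSO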
On to `O=C(NO)c1cccc2ccccc12`, for which the half-inhibitory concentration (IC50) was 10.1 µM.

On to `CCCCOc1ccc(CCC(=O)NO)cc1`, for which the 50% inhibitory concentration (IC50) is 18.5 µM. Still for that read-out and setting: next, `O=C(Cc1ccc2c(c1)CCCC2)NO`: 8.93 µM; `CCCCOc1ccc(CNc2c(N(C)O)c(=O)c2=O)cc1`: 65.4 µM; `CN(O)C(=O)Cc1ccc(OCc2ccccc2)cc1`: 29.2 µM. On to `CCCCc1ccc(CC(=O)NO)cc1`, for which the IC50 is 13.7 µM. Still for that read-out and setting: with `CCCCCCCCCC(=O)NO` the figure was 18 µM; with `COc1ccc(CC(=O)NO)cc1`, 16.4 µM; with `Cc1ccc(CC(=O)NO)cc1`, 33.6 µM.

Regarding `CCOc1ccc(CC(=O)NO)cc1`, the IC50 was 34.1 µM. As for `CCCCOc1ccc(C(=O)NO)cc1`, the IC50 is 12.7 µM. Still for that read-out and setting: next, `COc1ccc(CCCC(=O)NO)cc1`: 14.6 µM. The same measure, in the same setting: next, `CC(C)(C(=O)NO)c1ccccc1`: 54.6 µM; `CC(C)COc1ccc(CC(=O)NO)cc1`: 11.4 µM; `O=C(Cc1ccc(Oc2ccccc2)cc1)NO`: 7.13 µM.

In the case of `CCCCOc1ccc(CC(=O)N(C)O)cc1`, the IC50 was 40.2 µM. Still for that read-out and setting: with `CCCCOc1ccc(CC(=O)NO)cc1` the figure was 10 µM. On the same count and under the same terms, next, `O=C(Cc1ccc(OCc2ccccc2)cc1)NO`: 9.64 µM.

The assay is the same for the next values; noted with them: recombinant PfM18AAP, H-Glu-NHMec fluorogenic cleavage; at 25 µM (top of the series).
With `CCCCOc1ccc(CNc2c(N(O)Cc3ccccc3)c(=O)c2=O)cc1`, the inhibition result was “inactive”.

Still in this assay, the particulars now being: recombinant PfM18AAP, H-Glu-NHMec fluorogenic cleavage; at 100 µM (top of the series).
For the molecule `CCCOc1ccc(CC(=O)OC)cc1`, the inhibition entry was “inactive”.

On to `CCCCOc1ccc(CC(=O)O)cc1`, for which the inhibition result was “inactive”. Same read-out and setting: with `COC(=O)Cc1ccc(OCCN(C)C)cc1` the entry was “inactive”.

A word on the IC50: it is the concentration needed to halve the response being measured.
